Screening results from PubChem BioAssay.
APJ antagonist = blocks the human apelin receptor APJ; P35414; CHO-K1 APJ beta-arrestin complementation, luminescence; inhibition, % at 20 µM; 330,000 compounds, 0.32% hits; AID 2521;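 active = inhibition above about 40% at 20 µM, limit read from the data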;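 also: cells challenged with 10 nM apelin-13 agonist together with compound; plate controls were apelin-13 plus DMSO wells for no effect and DMSO wells lacking apelin-13 for full effect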
Target sequence (P35414 whole entry, looked up): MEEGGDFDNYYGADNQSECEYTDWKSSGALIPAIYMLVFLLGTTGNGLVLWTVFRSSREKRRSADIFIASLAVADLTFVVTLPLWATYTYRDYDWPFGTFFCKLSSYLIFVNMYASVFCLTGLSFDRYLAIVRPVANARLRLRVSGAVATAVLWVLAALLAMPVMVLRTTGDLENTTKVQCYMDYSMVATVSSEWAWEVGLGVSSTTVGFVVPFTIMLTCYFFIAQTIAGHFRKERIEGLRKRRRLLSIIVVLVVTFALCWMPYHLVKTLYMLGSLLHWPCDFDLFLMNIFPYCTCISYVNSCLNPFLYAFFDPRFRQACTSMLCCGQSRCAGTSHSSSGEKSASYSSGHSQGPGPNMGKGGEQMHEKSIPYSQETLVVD
CCR6 antagonist = CCR6 (human) receptor antagonism. inhibition, % at 20 µM. CHO-K1 CCR6 PathHunter beta-arrestin, luminescence, CCL20-stimulated. AID 493098. 340,000 compounds, 0.49% hits;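 active = compounds whose inhibition of the agonist-driven luminescence signal at 20 µM reaches about 50%, limit read from the data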;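 also: cells stimulated with CCL20 at 14 nM final; plate controls were DMSO with CCL20 for no effect and DMSO without agonist for full effect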
EBI2 antag = antagonists of human EBI2 receptor; EBI2 beta-arrestin recruitment, luminescence, 7a,25-OHC stimulated; inhibition, % at 5 µM; P32249; AID 651636; 360,000 compounds, 0.81% hits; in the data active = inhibition above about 38%;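 also: enzyme fragment complementation signal reports receptor beta-arrestin coupling in cells; 0% = agonist plus DMSO wells and 100% = wells without agonist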
B2AR ag = agonists of human beta-2 adrenergic receptor inducing internalization; Am2.2-beta2AR cells, FAP receptor internalization, flow cytometry; response, % (concentration not given with the values); P07550; 340,000 compounds, 0.43% hits;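 active = response above a set limit, near 3 SD of response in nonfluorescent compounds, cut at about 42% in these data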
APJ ag = activates the human apelin receptor APJ | P35414 | CHO-K1 APJ PathHunter beta-arrestin, luminescence; 0% DMSO wells, 100% apelin | activation, % at 20 µM | 330,000 compounds, 0.11% hits | AID 2520;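 active = activation more than six SD over the plate average, tested at 20 µM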;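 also: 0% = DMSO alone and 100% = apelin-13 at 10 nM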
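Assay system – PathHunter CHO-K1 APJ (AGTRL-1) beta-arrestin reporter cells · Compound – one dose, 20 µM compound, 1% DMSO · Timing – compound 90 min 25 °C, reagent 1 h · Measured by – luminescence from split beta-galactosidase complementation, Galacton Star/Emerald II substrate · Measure – beta-arrestin recruitment to APJ as agonist activity, luminescent signal · Benchmarks – DMSO vs Apelin-13 10 nM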
CXCR6 inh = blocks human CXCR6 beta-arrestin recruitment. inhibition, % at 20 µM. CHO-K1 PathHunter CXCR6 beta-arrestin, luminescence. 360,000 compounds, 0.36% hits. O00574; in the data active = inhibition above about 34%, passing the limit was not always enough;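 also: antagonist mode with CXCL16 agonist at 10 nM final; 0% = 10 nM CXCL16 with DMSO and 100% = unstimulated wells without agonist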
B2AR ag CP1 = activates human beta-2 adrenergic receptor; Am2.2-beta2AR cells, FAP surface receptor, flow cytometry; hits give low values; percent response (surface receptor), % at 10 µM; shares compounds with B2AR ag; 1,100 compounds, 25% hits;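 active = surface receptor percent response at or below 58%, roughly 3 SD from nonfluorescent compounds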
FAP fluor counter = flagged in Am2.2 fluorescence counterscreen for beta-2AR agonists; shares compounds with B2AR ag; Am2.2 cells, FAP fluorogen flow cytometry; hits give low values; calls only at 10 µM; 1,100 tested, under 10 active; AID 588765;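 active = percent response below a set limit in fluorescence channel 1 and below 50% in channel 8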
* = called active by the depositor; i = inactive; / = no result given. Most compounds without a hit are left out; they make up all but 1.8% or so of the library.

SMILES	APJ antagonist	CCR6 antagonist	EBI2 antag	B2AR ag	APJ ag	CXCR6 inh	B2AR ag CP1	FAP fluor counter
CC1(C)Cc2c(c(-c3ccco3)nc3sc4c(NCC5CCCO5)ncnc4c23)CO1 (configuration not stated)	14	21	21	83*	-3	-3	10*	i
Cc1cc(S(=O)(=O)N2CCOCC2)ccc1OCC(=O)Nc1ccccc1C(F)(F)F	18	-5	2	-1	-4	5	97	i
Nc1nc(=O)n(C2CCC(CO)O2)cc1F (configuration not stated)	/	/	-3	/	/	0	/	/
CCC(=O)Nc1ccc(-c2nn3c(C)nnc3s2)cc1C	-5	15	2	60*	-3	5	80	i
O=C(Nc1ccc2oc(-c3ccc4ccccc4c3)nc2c1)c1ccc2c(c1)OCCO2	-2	-2	6	43*	-1	-5	20*	i
COc1ccc(-c2oc3ccc(-c4cc(OC)c(OC)c(OC)c4)cc3c2C#Cc2ccccn2)cc1	0	1	-12	19	2	-8	/	/
Cn1c(=O)[nH]c2c(c1=O)CCO2	/	0	0	1	/	8	/	/
O=C(Cn1cnc2c(NCc3ccccc3)ncnc21)NCCCc1ccccc1	/	25	-8	-3	/	-2	/	/
CCCS(=O)(=O)c1ncc(Cl)c(C(=O)Nc2ccc(S(=O)(=O)Nc3ncccn3)cc2)n1	9	-5	-9	-4	-3	-5	/	/
CC1(C)C[C@H](O)[C@]2(CO)CC[C@]3(C)C(=CCC4[C@@]5(C)CC[C@H](O)C(C)(C)C5CC[C@]43C)[C@@H]2C1 (some centres not stated)	-12	-5	-21	9	-1	1	/	/
COc1cccc(OC)c1OCC(O)CN1CCN(c2ccccc2)CC1 (configuration not stated)	16	9	-10	48*	-2	-12	126	i
O=C(/C=C/c1ccc(S(=O)(=O)N2CCOCC2)cc1)N1CCN(c2ccccc2)CC1	6	8	6	-4	-1	-7	/	/
O=C(c1cc2cc(Br)ccc2o1)N1CCOCC1	16	13	26	3	-4	-4	/	/
CCN(CC(=O)NCc1ccc(Cl)cc1)C(=O)NCc1ccc(Cl)cc1	-11	-2	5	2	-1	4	/	/
CC(C)CCN1C(=O)c2ccccc2C1c1nnnn1-c1ccc2c(c1)OCCO2 (configuration not stated)	/	/	-2	/	/	1	/	/
CCCCN(C)CCNC(=O)c1cc(-c2cccnc2)nc2ccc(S(=O)(=O)N3CCC(C)CC3)cc12	-7	9	7	46*	24	-6	98	i
CC(=O)Nc1ccc(/C=C/C(=O)c2ccc3c(c2)OCCO3)cc1	13	11	10	-3	0	8	/	/
CN=c1scc(-c2cccs2)n1/N=C/c1ccccc1O	-5	11	26	-6	1	-1	/	/
COc1cc(OC)cc(C(=O)Oc2c(CN3CCOCC3)cc(Cl)c3cccnc23)c1	-2	25	-3	-5	-2	25	89	i
COc1ccccc1-c1cnc(C(O)c2ccc(C)cc2)[nH]1 (configuration not stated)	/	/	3	/	/	-3	/	/
CC(NC(=O)CN1C(=O)NC2(CCCCCC2)C1=O)c1ccccc1Cl (configuration not stated)	-9	18	-1	-5	3	4	/	/
CCc1ccc(OCC(=O)Nc2ccc(-c3nc4ccccc4o3)c(O)c2)cc1	2	-5	0	93*	-2	-5	1.1*	i
O=C(Nc1ccc(OCC(=O)N2CCOCC2)cc1)c1ccccc1F	-1	10	-9	14	-1	13	/	/
COc1ccc(N2C(=O)CC(Cc3ccc(Br)cc3)C2=O)cc1 (configuration not stated)	18	-1	8	-3	-2	-3	/	/
Cc1cccc2nc(COc3ccc4ccccc4c3Br)cn12	-12	-8	3	98*	-5	-6	26*	i
SMILES	APJ antagonist	CCR6 antagonist	EBI2 antag	B2AR ag	APJ ag	CXCR6 inh	B2AR ag CP1	FAP fluor counter
OC(Cc1ccnc2ccccc12)C(Cl)(Cl)Cl (configuration not stated)	/	2	4	-18	/	2	/	/
COc1cccc(-c2ccc(NC(=O)C3CCCN(Cc4ccccn4)C3)cc2)c1 (configuration not stated)	/	/	-1	/	/	0	106	i
COc1cc(OC)c(C(=O)Nc2cc(S(=O)(=O)N3CCOCC3)ccc2N2CCOCC2)cc1OC	/	/	3	/	/	-3	/	/
NS(=O)(=O)c1ccc(NC(=O)c2cccc(N3C(=O)c4ccccc4C3=O)c2)cc1	9	8	2	85*	-2	10	42*	i
Cc1cc(N2CCN(C(C(=O)NC3CCCC3)c3ccc(-c4ccccc4)cc3)CC2)c2ccccc2n1 (configuration not stated)	/	/	21	/	/	/	/	/
O=C(c1ccc(OC2CCN(Cc3ccccc3C(F)(F)F)CC2)cc1)N1CCCCC1	-18	14	6	1	-2	3	104	i
COc1ccc(-c2nc(NC(=O)c3c(C)noc3C)sc2C)cc1	23	9	2	2	-1	-5	/	/
COc1ccccc1CNC(=O)C1(C)CCN1C(=O)C1(c2ccccc2)CC1 (configuration not stated)	/	/	7	/	/	10	/	/
COc1ccc(-c2nc(NC(=O)c3cc(C(C)(C)C)nn3C)sc2C)cc1	-27	-5	1	29	4	-11	80	i
Cc1cccc(S(=O)(=O)NC(=O)C2(C)CCN2C(=O)CC2CCCCC2)c1 (configuration not stated)	/	/	-12	/	/	-4	/	/
COc1ccc([C@H]2/C=C\CN(C(=O)c3ccc(C)cc3)[C@@H](C)C(=O)N2Cc2ccc(F)cc2)cc1	-25	3	26	15	4	8	106	i
CN(C)CCNc1ncnc2c1sc1nc(N3CCCC3)c3c(c12)CC(C)(C)OC3	15	4	7	72*	3	2	35*	i
CN1C[C@@H]2[C@@H]3C(=O)N(C)C(=O)[C@@H]3[C@](C)(C1=O)N2C(=O)c1ccc(Cl)cc1	/	0	-2	5	/	-4	/	/
Cn1c(SCC(=O)NCC2CCCO2)ncc(C(=O)Nc2ccc(Cl)cc2)c1=O (configuration not stated)	11	16	4	75*	-2	16	79	i
O=C(NC1CC1)c1ccc2sc([C@H]3C[C@H](O)[C@@H](CO)O3)nc2c1	/	/	-16	/	/	2	/	/
Cc1cc(S(=O)(=O)N2CCOCC2)ccc1OCC(=O)Nc1ccc(F)cc1	2	-7	4	3	0	-1	112	i
O=C(CCN1CCN(c2ccccc2F)CC1)Nc1cccc(F)c1	16	5	2	-3	-2	-1	/	/
COc1ccc(CNCCC(c2ccc(F)cc2)c2ccc(OC(C)C)cc2)cc1OC (configuration not stated)	4	15	7	32	-2	1	/	/
CCN(C(=O)COC(=O)c1cc2ccccc2cc1OC)c1c(N)n(Cc2ccccc2)c(=O)[nH]c1=O	/	13	2	-2	/	0	/	/
